The source of these data is ChEMBL document CHEMBL5532647, “Design, synthesis, ADME and biological evaluation of benzylpiperidine and benzylpiperazine derivatives as novel reversible monoacylglycerol lipase (MAGL) inhibitors” (Eur J Med Chem, 2024).

The target in test [1] is T1, Lysophosphatidylserine lipase ABHD12 (Homo sapiens) (UniProt Q8N2K0).
T1 sequence (whole entry): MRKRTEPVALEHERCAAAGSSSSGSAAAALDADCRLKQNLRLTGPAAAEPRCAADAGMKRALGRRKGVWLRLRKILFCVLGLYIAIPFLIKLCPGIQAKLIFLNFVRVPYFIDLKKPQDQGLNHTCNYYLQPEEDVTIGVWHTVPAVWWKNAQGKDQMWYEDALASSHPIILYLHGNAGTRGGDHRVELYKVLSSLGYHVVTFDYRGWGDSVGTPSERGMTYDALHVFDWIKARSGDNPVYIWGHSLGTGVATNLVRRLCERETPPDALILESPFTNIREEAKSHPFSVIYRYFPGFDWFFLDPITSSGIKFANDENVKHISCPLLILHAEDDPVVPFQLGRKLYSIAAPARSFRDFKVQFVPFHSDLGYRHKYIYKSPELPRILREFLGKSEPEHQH
Nature of the test: Inhibition of human ABHD12 transfected in HEK293 cells at 10 uM preincubated with compound for 30 mins followed by 2-OG addition and measured after 5 mins by liquid scintillation spectroscopy. It is filed as cell-based. The note with it: time 35.0 min. A digest of the protocol:
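Homogenates (40 μg) of HEK293 cells stably transfected with hABHD6 or hABHD12. Compound 10 μM preincubated 30 min at 37 °C, 500 rpm, in Tris/EDTA buffer with 0.1% fatty acid-free BSA, pH 7.6. Controls: WWL70 10 μM or THL 20 μM; DMSO vehicle. 2-OG 10 μM added for 5 min at 37 °C. Stopped with ice-cold CHCl3:MeOH; aqueous phase counted. No-enzyme blanks used; non-transfected HEK293 hydrolysis subtracted.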

The target of test [2] is T2, Monoglyceride lipase (Homo sapiens) (UniProt Q99685).
T2 sequence (whole entry): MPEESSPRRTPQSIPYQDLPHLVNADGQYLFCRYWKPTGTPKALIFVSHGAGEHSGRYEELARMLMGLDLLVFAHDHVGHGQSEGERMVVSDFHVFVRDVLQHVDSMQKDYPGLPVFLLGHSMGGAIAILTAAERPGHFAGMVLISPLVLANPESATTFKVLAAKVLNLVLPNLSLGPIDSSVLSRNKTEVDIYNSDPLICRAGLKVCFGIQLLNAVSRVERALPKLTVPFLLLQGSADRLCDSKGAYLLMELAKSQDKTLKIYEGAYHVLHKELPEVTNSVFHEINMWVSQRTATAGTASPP
Nature of the test: Reversible inhibition of human recombinant MAGL using 4-nitrophenylacetate as substrate preincubated with compound for 60 mins followed by substrate addition and measured after 30 mins by microplate reader analysis. Particulars: time 90.0 min. A digest of the protocol: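 Human recombinant MAGL (11 ng/well) in Tris pH 7.2 buffer with EDTA and BSA, preincubated with compound for 0, 30 or 60 min at room temperature. Reaction then started with 4-NPA 500 μM (solution added). Absorbance at 405 nm after 30 min. IC50 from triplicates of two independent experiments.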

In test [3] the target is T2, Monoglyceride lipase (Homo sapiens). Nature of the test: Reversible inhibition of human recombinant MAGL using 4-nitrophenylacetate as substrate at 8 nM incubated for 15 mins by microplate reader analysis. The method in brief: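 Human recombinant MAGL (880 ng in Tris buffer, pH 7.2) incubated 60 min at room temperature with compound at 320 nM in the mixture, then diluted 40-fold in buffer. After 15 min, reaction started with 4-NPA 500 μM (stock added). Activity read at 405 nm after 30 min. Undiluted comparison run at 320 nM and 8 nM.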

Test [4] shares this target. Nature of the test: Reversible inhibition of human recombinant MAGL using 4-nitrophenylacetate as substrate incubated for 15 mins in presence of DTT by microplate reader analysis. A digest of the protocol:
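Human recombinant MAGL (11 ng/well) in 10 mM Tris, pH 7.2, with 1 mM EDTA and 0.1 mg/mL BSA, at room temperature. Compound plus 4-NPA incubated 15 min with 10 μM DTT before enzyme addition. Compound final 320–0.02 nM. Absorbance at 405 nm after 30 min, blank-subtracted. IC50 from sigmoidal dose–response fit.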

The target in test [5] is T3, Fatty-acid amide hydrolase 1 (Homo sapiens) (UniProt O00519).
T3 sequence (whole entry): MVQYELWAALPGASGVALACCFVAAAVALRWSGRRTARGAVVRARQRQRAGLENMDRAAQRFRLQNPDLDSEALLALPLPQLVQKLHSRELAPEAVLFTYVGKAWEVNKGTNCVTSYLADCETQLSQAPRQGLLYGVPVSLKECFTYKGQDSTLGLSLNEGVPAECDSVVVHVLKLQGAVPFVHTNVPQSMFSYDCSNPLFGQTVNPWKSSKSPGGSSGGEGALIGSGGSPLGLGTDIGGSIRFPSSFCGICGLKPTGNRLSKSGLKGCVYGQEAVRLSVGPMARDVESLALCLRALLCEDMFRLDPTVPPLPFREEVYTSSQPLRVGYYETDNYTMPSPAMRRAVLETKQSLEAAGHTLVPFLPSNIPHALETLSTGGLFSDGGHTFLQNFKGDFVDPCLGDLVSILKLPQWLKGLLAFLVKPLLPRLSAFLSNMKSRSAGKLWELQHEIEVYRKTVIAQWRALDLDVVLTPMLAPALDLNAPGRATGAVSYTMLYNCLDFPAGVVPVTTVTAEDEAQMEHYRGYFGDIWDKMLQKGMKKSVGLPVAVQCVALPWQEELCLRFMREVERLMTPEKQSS
In words: Inhibition of FAAH in human U-937 cells at 10 uM preincubated with compound for 15 mins followed by 2-OG addition and measured after 15 mins by scintillation liquid counter analysis. The note with it: time 30.0 min. Type of test: cell-based.

The target in test [6] is Cannabinoid receptor 1 (Homo sapiens) (UniProt P21554). Nature of the test: Displacement of [3H]CP55940 from human CB1 receptor at 10 uM incubated for 90 mins. A digest of the protocol: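 Membranes expressing hCB1 or hCB2 in 50 mM Tris-HCl buffer, pH 7.4, with 2.5 mM EDTA, 5 mM MgCl2 and 0.5% fatty acid-free BSA. Incubated with compound (10 μM screening) or vehicle plus 0.5 nM [3H]CP55,940 for 90 min at 30 °C. Non-specific binding defined with 10 μM […]. GF/B filtration, ice-cold buffer washes, radioactivity counted. Two independent experiments in triplicate.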
Sequence of Cannabinoid receptor 1 (Homo sapiens) (P21554 whole entry): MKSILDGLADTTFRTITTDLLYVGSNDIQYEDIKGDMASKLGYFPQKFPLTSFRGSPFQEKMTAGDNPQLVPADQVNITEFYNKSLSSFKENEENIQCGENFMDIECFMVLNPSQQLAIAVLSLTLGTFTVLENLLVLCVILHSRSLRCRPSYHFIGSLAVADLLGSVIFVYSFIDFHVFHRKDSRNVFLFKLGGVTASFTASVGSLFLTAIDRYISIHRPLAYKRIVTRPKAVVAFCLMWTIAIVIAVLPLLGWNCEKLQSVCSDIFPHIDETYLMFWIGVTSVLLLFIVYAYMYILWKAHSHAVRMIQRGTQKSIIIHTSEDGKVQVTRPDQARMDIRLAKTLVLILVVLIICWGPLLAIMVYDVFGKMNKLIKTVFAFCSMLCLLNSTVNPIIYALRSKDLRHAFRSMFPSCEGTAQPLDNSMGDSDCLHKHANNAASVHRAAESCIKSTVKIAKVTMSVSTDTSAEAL

A further test has as its target T4, Monoglyceride lipase (Homo sapiens, UniProt Q99685).
T4 sequence (Q99685 whole entry): T2 sequence (whole entry)
In words: Reversible inhibition of MAGL in human U-937 cells using 2-oleoylglycerol as substrate preincubated with compound for 30 mins followed by substrate addition and measured after 5 mins. Type of test: cell-based. A digest of the protocol:
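Intact U937 cells co-incubated with compound for 30 min. Then 10 μM 2-oleoylglycerol plus 1.0 nM [3H]2-OG tracer added for a further 5 min at 37 °C. JZL-184 (1 μM) served as full-inhibition control. Two independent experiments in triplicate. IC50 given as mean (95% CI).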

Molecules are shown by their SMILES. Calls of active or inactive are those of the source. No cut-off for these calls is given here.

As to `O=C(c1cc(O)ccc1F)N1CCN(Cc2cccc(Sc3cc(C(F)(F)F)ccn3)c2)CC1`, the inhibition result in test [1], in test [4] and in test [5] was “inactive” in each case. Besides, the inhibition result in test [2] and in test [3] was “Active” each time. For the same compound, in test [6], the outcome was inactive. The IC50 on Monoglyceride lipase came to 0.489 µM.

In the case of `O=C(c1cccc(O)c1)N1CCC(Cc2cccc(Sc3cc(C(F)(F)F)ccn3)c2)CC1`, the inhibition entry in test [1], in test [4] and in test [5] was “inactive” each time. The inhibition entry in test [2] and in test [3] was “Active” in each case. The result in test [6] was inactive. Also, the IC50 on Monoglyceride lipase was determined as 0.197 µM.

Regarding `O=C(c1cc(O)ccc1F)N1CCC(Cc2cccc(Sc3cc(C(F)(F)F)ccn3)c2)CC1`, the inhibition entry in test [1], in test [4] and in test [5] was “inactive” each time. Also, the inhibition result in test [2] and in test [3] was “Active” each time. In addition, the outcome in test [6] was inactive. Moreover, the concentration for half-maximal inhibition (IC50) on Monoglyceride lipase came to 0.199 µM.

As for `O=C(c1cccc(O)c1)N1CCC(Cc2ccc(F)c(Sc3cc(C(F)(F)F)ccn3)c2)CC1`, the inhibition result in test [1], in test [4] and in test [5] was “inactive” each time. For the same compound, the inhibition result in test [2] and in test [3] was “Active” in each case. Moreover, in test [6], the result was inactive. For the same compound, at Monoglyceride lipase, the IC50 came out at 0.193 µM.
